The text below walks through data of paper PMC2172688 (The Journal of Cell Biology, 2003).

In one test the target is T1, Tsg101 UEV domain (Homo sapiens, UniProt Q99816).
T1 sequence (Q99816 2-145 limits assumed): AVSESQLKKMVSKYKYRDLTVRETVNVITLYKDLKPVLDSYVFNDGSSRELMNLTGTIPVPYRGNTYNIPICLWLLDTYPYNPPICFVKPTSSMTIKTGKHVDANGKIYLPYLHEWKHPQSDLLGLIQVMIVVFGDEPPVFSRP
Put plainly: BIAcore biosensor binding of Tsg101 UEV to immobilized GST–peptide fusions. The note with it: relative to HIV-1 PTAP peptide. In outline: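 Purified recombinant Tsg101 UEV domain was flowed over immobilized GST fusions of 10-amino-acid peptides spanning the central P(S/T)AP motifs of HIV-1 NL4–3 Gag, Tsg101 and Hrs. A mutant Gag PTAP peptide served as negative control. Binding was recorded at a range of UEV concentrations, and binding isotherms were plotted against concentration.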

Test [1] addresses GST fusion of a 10-amino acid peptide spanning the PTAP motif of human Tsg101 (human). Put plainly: SPR.
The target in test [2] is GST fusion of a 10-amino acid peptide spanning the PTAP motif of HIV-1 NL4-3 Gag (HIV-1 NL4-3). Put plainly: SPR. On the technique in general: In SPR one partner is held on a chip, and binding of the other changes the refractive index at the surface.
Test [3] concerns the target GST fusion of a 10-amino acid peptide spanning the PSAP motif of human Hrs (human). The test is described as follows: SPR.
In test [4] the target is T2, Tsg101–Gal4p binding domain fusion, full-length wild-type Tsg101 (human, UniProt Q99816 1-390).
T2 sequence (looked up): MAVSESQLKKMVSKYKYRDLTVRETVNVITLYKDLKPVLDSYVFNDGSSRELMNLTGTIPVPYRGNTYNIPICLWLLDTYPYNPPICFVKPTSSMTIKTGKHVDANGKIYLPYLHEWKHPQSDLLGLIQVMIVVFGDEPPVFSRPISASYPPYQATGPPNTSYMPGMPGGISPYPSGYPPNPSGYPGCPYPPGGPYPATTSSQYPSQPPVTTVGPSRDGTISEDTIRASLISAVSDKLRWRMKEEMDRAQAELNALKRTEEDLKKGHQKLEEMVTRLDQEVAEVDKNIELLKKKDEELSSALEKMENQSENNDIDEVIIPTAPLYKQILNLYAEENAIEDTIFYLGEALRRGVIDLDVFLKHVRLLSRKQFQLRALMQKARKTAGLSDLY
The test is described as follows: two-hybrid.

Turning to SPTPSAPVPL [Hrs SPTPSAPVPL], the “binding affinity weaker than Tsg101 UEV binding to the HIV-1 PTAP peptide” value on Tsg101 UEV domain was “sevenfold”. As to “Tsg101 UEV domain (NH2-terminal ubiquitin E2 variant domain of Tsg101) (from UniProt Q99816 2-145) (domain or fragment)”, the results for the fold weaker binding affinity than for the HIV-1 PTAP peptide in test [1] and in test [3] were 4 fold and 7 fold, respectively. Further, in test [2], the dissociation constant Kd is 21 µM. For the molecule VIIPTAPLYK [Tsg101 VIIPTAPLYK], the “binding affinity weaker than Tsg101 UEV binding to the HIV-1 PTAP peptide” value on Tsg101 UEV domain is reported as “fourfold”.

B1: Hrs^ΔPSAP, Gal4p activation domain fusion (alanine substitution of the Hrs 348PSAP351 sequence) (natural protein, human, UniProt O14964 1-777, looked up)
chain: MGRGSGTFERLLDKATSQLLLETDWESILQICDLIRQGDTQAKYAVNSIKKKVNDKNPHVALYALEVMESVVKNCGQTVHDEVANKQTMEELKDLLKRQVEVNVRNKILYLIQAWAHAFRNEPKYKVVQDTYQIMKVEGHVFPEFKESDAMFAAERAPDWVDAEECHRCRVQFGVMTRKHHCRACGQIFCGKCSSKYSTIPKFGIEKEVRVCEPCYEQLNRKAEGKATSTTELPPEYLTSPLSQQSQLPPKRDETALQEEEELQLALALSQSEAEEKERLRQKSTYTSYPKAEPMPSASSAPPASSLYSSPVNSSAPLAEDIDPELARYLNRNYWEKKQEEARKSPTAAAAVPLTEPAAQPGEGHAAPTNVVENPLPETDSQPIPPSGGPFSEPQFHNGESEESHEQFLKALQNAVTTFVNRMKSNHMRGRSITNDSAVLSLFQSINGMHPQLLELLNQLDERRLYYEGLQDKLAQIRDARGALSALREEHREKLRRAAEEAERQRQIQLAQKLEIMRQKKQEYLEVQRQLAIQRLQEQEKERQMRLEQQKQTVQMRAQMPAFPLPYAQLQAMPAAGGVLYQPSGPASFPSTFSPAGSVEGSPMHGVYMSQPAPAAGPYPSMPSTAADPSMVSAYMYPAGATGAQAAPQAQAGPTASPAYSSYQPTPTAGYQNVASQAPQSLPAISQPPQSSTMGYMGSQSVSMGYQPYNMQNLMTTLPSQDASLPPQQPYIAGQQPMYQQMAPSGGPPQQQPPVAQQPQAQGPPAQGSEAQLISFD
In the case of B1, the “fold reduction of binding against wild-type Hrs” value in test [4] is approximately 2 fold.

As a reminder, the Kd is the free concentration of one partner at which half of the binding sites on the other are occupied at equilibrium, for simple one-to-one binding. Low readings indicate tighter binding, high ones weaker binding.
